Experimental data reported in ChEMBL document CHEMBL1944589, “Identification of novel SAR properties of the Jak2 small molecule inhibitor G6: significance of the para-hydroxyl orientation” (2012).
Calls of active or inactive are those of the source. No cut-off for these calls is given here.

Legend:
Bone marrow cell [1] = assay: Anticolonegic activity in mouse bone marrow cells expressing Jak2 V617F mutation assessed as decrease in number of erythroid burst forming units at 25 uM after 12 hrs and measured on day 6; format: functional, cell-based
In short: (§1)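 Bone marrow cells taken from 6-month-old Jak2-V617F transgenic mice were incubated ex vivo in medium containing 25 μM of each compound for 0, 12 or 24 h. Cells were then washed, plated in methylcellulose (semi-solid) medium and cultured for 6 further days. BFU-E and CFU-GM colonies were counted. Each condition was run in duplicate and compared with the 0 h condition.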

HEL [2] = assay: Cell cycle arrest in human HEL cells assessed as accumulation at G2/M phase at 10 uM after 24 hrs by flow cytometric analysis; format: functional, cell-based
In short: (§2)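 HEL cells were exposed to 10 μM of each compound for 24 h. DNA content was then analyzed by flow cytometry. Data come from two experiments, each measured in triplicate.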

HEL [3] = assay: Cell cycle arrest in human HEL cells assessed as effect on CDK1 expression at 25 uM after 24 hrs by Western blot analysis; format: functional, cell-based
In short: (§3)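 HEL cells were exposed to 25 μM of each compound for 24 h. Lysates were immunoblotted for cyclin A, cyclin B1 and CDK1, with β-actin as the loading control. Two independent experiments were run.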

HEL [4] = assay: Growth inhibition of human HEL cells expressing Jak2 V617F mutation at 0.03 to 30 uM by trypan blue exclusion B assay; format: functional, cell-based; conditions: TDE = time-dependent effect
HEL [5] = assay: Induction of apoptosis in human HEL cells assessed as cleavage of Bim at 25 uM after 24 hrs by Western blot analysis; format: functional, cell-based
In short: (§4)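 HEL cells were exposed to 25 μM of each compound for 24 h. Cleavage of PARP, caspase-3, Bid and Bim was assessed by Western blot. Two experiments were run for each blot.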

HEL [6] = assay: Induction of apoptosis in human HEL cells at 10 uM after 48 hrs by annexinV-propidium iodide staining-based flow cytometric analysis; format: functional, cell-based
In short: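 HEL cells were exposed to 10 μM of each compound for 48 h, then stained with Annexin V and propidium iodide and analyzed by flow cytometry. Early apoptosis was scored as Annexin V-positive, PI-negative. Data come from two independent experiments, each in triplicate.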

Bone marrow cell [7] = assay: Anticolonegic activity in mouse bone marrow cells expressing Jak2 V617F mutation assessed as decrease in number of granulocyte/macrophage colony forming units at 25 uM after 24 hrs and measured on day 6; format: functional, cell-based; in short: as §1
HEL [8] = assay: Cell cycle arrest in human HEL cells assessed as increase in cell population at G2 phase at 10 uM after 24 hrs by flow cytometric analysis; format: functional, cell-based; in short: as §2
HEL [9] = assay: Cell cycle arrest in human HEL cells assessed as effect on cyclin B1 expression at 25 uM after 24 hrs by Western blot analysis; format: functional, cell-based; in short: as §3
HEL [10] = assay: Growth inhibition of human HEL cells expressing Jak2 V617F mutation at 0.85 uM after 72 hrs by trypan blue exclusion B assay; format: functional; conditions: read-out: GI
In short: (§5)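 HEL cells were incubated with graded compound concentrations for 72 h. Viability was determined by trypan blue exclusion.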

HEL [11] = assay: Cell cycle arrest in human HEL cells assessed as decrease in cyclin A expression at 25 uM after 24 hrs by Western blot analysis; format: functional, cell-based; in short: as §3
HEL [12] = assay: Cell cycle arrest in human HEL cells assessed as decrease in cell population at G1 phase at 10 uM after 24 hrs by flow cytometric analysis; format: functional, cell-based; in short: as §2
HEL [13] = assay: Induction of apoptosis in human HEL cells assessed as cleavage of Bid at 25 uM after 24 hrs by Western blot analysis; format: functional, cell-based; in short: as §4
HEL [14] = assay: Induction of apoptosis in human HEL cells assessed as cleavage of PARP at 25 uM after 24 hrs by Western blot analysis; format: functional, cell-based; in short: as §4
HEL [15] = assay: Growth inhibition of human HEL cells expressing Jak2 V617F mutation after 72 hrs by trypan blue exclusion B assay; format: functional, cell-based; in short: as §5
[16] = molecular target: Tyrosine-protein kinase JAK2 (Homo sapiens) (UniProt O60674); assay: Inhibition of Jak2-mediated STAT5 phosphorylation at Try694 in human HEL cells at 25 uM after 24 hrs by Western blot analysis; format: cell-based
Chain of Tyrosine-protein kinase JAK2 (Homo sapiens) (O60674 whole entry): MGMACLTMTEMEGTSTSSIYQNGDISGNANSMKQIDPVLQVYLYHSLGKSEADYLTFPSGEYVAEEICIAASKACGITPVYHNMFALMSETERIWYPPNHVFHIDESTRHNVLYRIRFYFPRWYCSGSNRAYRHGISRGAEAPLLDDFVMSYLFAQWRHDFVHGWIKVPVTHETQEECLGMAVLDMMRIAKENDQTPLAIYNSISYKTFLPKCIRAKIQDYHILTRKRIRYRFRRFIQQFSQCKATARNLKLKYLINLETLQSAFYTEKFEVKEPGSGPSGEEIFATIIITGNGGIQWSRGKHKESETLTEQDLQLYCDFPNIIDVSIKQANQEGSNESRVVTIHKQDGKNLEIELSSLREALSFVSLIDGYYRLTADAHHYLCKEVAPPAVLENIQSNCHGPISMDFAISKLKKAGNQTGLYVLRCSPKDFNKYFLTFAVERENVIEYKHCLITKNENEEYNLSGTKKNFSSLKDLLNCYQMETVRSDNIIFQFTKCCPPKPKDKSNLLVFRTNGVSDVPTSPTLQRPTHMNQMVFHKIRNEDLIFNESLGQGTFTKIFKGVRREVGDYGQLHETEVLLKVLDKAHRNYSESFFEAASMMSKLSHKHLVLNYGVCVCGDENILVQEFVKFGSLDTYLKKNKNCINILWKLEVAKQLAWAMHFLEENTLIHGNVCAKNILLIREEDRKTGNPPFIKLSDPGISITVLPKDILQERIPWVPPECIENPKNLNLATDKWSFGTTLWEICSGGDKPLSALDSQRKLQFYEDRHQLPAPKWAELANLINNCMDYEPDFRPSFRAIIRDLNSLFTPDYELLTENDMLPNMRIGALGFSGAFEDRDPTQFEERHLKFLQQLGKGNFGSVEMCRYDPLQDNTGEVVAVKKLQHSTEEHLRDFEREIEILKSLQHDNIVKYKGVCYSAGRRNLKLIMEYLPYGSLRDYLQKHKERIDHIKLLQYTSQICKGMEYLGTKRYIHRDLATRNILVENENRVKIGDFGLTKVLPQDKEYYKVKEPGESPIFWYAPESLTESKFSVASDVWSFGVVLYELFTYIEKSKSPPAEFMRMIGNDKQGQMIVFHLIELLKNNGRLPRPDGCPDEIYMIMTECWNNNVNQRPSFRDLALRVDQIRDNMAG
In short: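 HEL cells were exposed to 25 μM of each compound for 24 h. Lysates were immunoprecipitated for STAT5 and phospho-STAT5 was detected by Western blot. Densitometry expressed phospho-STAT5 as percent of total, normalized to the DMSO control; n = 4.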

[17] = molecular target: Tyrosine-protein kinase JAK2 (Homo sapiens) (UniProt O60674); assay: Jak2-mediated GST-STAT1 phosphorylation at 2.5 uM after 30 mins by Western blot analysis as % of control
BaF3 [18] = assay: Growth inhibition of mouse BAF3 cells expressing Jak2 V617 mutation at 0.03 to 30 uM by MTS assay; format: functional, cell-based; conditions: TDE = time-dependent effect
In short: (§6)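 Ba/F3 cells expressing EpoR and Jak2-V617F were incubated with graded compound concentrations for 72 h. Viability was read by MTS assay. Data come from two independent experiments, each in triplicate.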

Bone marrow cell [19] = assay: Anticolonegic activity in mouse bone marrow cells expressing Jak2 V617F mutation assessed as decrease in number of granulocyte/macrophage colony forming units at 25 uM after 12 hrs and measured on day 6; format: functional, cell-based; in short: as §1
HEL [20] = assay: Induction of apoptosis in human HEL cells assessed as cleavage of caspase-3 at 25 uM after 24 hrs by Western blot analysis; format: functional, cell-based; in short: as §4
[21] = molecular target: Tyrosine-protein kinase JAK2 (Homo sapiens) (UniProt O60674); assay: Jak2 autophosphorylation at 2.5 uM after 30 mins by Western blot analysis as % of control
HEL [22] = assay: Growth inhibition of human HEL cells expressing Jak2 V617F mutation at 0.03 to 30 uM at 24 to 72 hrs by trypan blue exclusion B assay; format: functional, cell-based
BaF3 [23] = assay: Growth inhibition of mouse BAF3 cells expressing Jak2 […] mutation after 72 hrs by MTS assay; format: functional, cell-based; in short: as §6
Bone marrow cell [24] = assay: Anticolonegic activity in mouse bone marrow cells expressing Jak2 V617F mutation assessed as decrease in number of erythroid burst forming units at 25 uM after 24 hrs and measured on day 6; format: functional, cell-based; in short: as §1
HEL [25] = assay: Growth inhibition of human HEL cells expressing Jak2 V617F mutation at 0.03 to 30 uM after 72 hrs by trypan blue exclusion B assay; format: functional, cell-based; in short: as §5
BaF3 [26] = assay: Growth inhibition of mouse BAF3 cells expressing Jak2 V617 mutation at 30 uM after 72 hrs by MTS assay; format: functional, cell-based; in short: as §6

residual activity [17] | residual activity [21] | SMILES | Activity (Bone marrow cell [1]) | Activity (HEL [2]) | Activity (HEL [3]) | Activity (HEL [6]) | Activity (Bone marrow cell [7]) | Activity (HEL [8]) | Activity (HEL [9]) | Activity (HEL [11]) | Activity (HEL [12]) | Activity (HEL [14]) | Activity (Bone marrow cell [19]) | Activity (HEL [20]) | Activity (Bone marrow cell [24]) | growth inhibition (GI) (HEL [25]) | further results
71.5% | 44.2% | CN(C)Cc1cc(/C=C/c2ccc(O)c(CN(C)C)c2)ccc1O | Active | Active | inactive | Active | Active | Active | inactive | Active | Active | Active | Active | Active | Active |  | growth inhibition (GI) (HEL [4]): tde; Activity (HEL [5]): Active; inhibition of growth at 0.85 µM (HEL [10]): 50%; Activity (HEL [13]): Active; growth inhibition (GI) (HEL [15]): Dose-dependent effect; inhibition [16]: Active; growth inhibition (GI) (BaF3 [18]): tde; growth inhibition (GI) (HEL [22]): Active; growth inhibition (GI) (BaF3 [23]): Dose-dependent effect
89.1% | 89.1% | C/C(=C(/C)c1ccc(O)c(CN(C)C)c1)c1ccc(O)c(CN(C)C)c1 |  |  | inactive | Active | Active |  | inactive | inactive |  | Active |  |  | Active | Active | 
104% | 98.4% | C/C(=C(/C)c1ccc(CN(C)C)c(O)c1)c1ccc(CN(C)C)c(O)c1 | Active | Active | inactive | Active | Active | Active | inactive | Active | Active | Active | Active | Active | Active | Active | 
93.3% | 94.4% | CN(C)Cc1ccc(/C=C/c2ccc(CN(C)C)c(O)c2)cc1O |  |  | inactive | inactive | Active |  | inactive | inactive |  | inactive |  |  |  | Active | growth inhibition (GI) (BaF3 [26]): Active
